Results taken from ChEMBL document CHEMBL1157206 (Bioorg Med Chem, 2008).

Columns and labels:
[1] = test system: L929; experiment: Effect on oxidative stress in mouse L929 cells assessed as glutathione depletion at 50 uM after 4 hrs; assay type: functional
In short: (§1)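 L929 cells seeded at 5 × 10³ per well and grown 48 h to about 90% confluence. Treatment runs in HBSS/15 mM Hepes pH 7.4 for 4 h at 37 °C. Cells are then washed and incubated 15 min with 7.5 µM monochlorobimane before the fluorescence read. Depletion counts as significant below 80% of control. Positive control is 100 µM diethylmaleate.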

[2] = test system: PA-1; experiment: Cytotoxicity against human PA1 cells by resazurin reduction test; assay type: functional, cell-based
In short: (§2)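 Cells seeded at 5 × 10³ per well and allowed to adhere 16 h. Compounds are made up from DMSO stocks, with DMSO held at 0.5% (v/v) at every concentration, and added as a 4× solution in MEM. Continuous exposure lasts 48 h. Resazurin at 25 µg/mL in MEM without serum or phenol red is then given for 1 h at 37 °C, 5% CO₂. Fluorescence is read at ex 530/em 590 nm. IC50 comes from the blank-subtracted concentration–response curve, expressed as percent of control wells.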

[3] = test system: PC-3; experiment: Cytotoxicity against human PC3 cells by resazurin reduction test; assay type: functional, cell-based; in short: as §2
[4] = test system: L929; experiment: Growth inhibition in mouse L929 cells after 48 hrs; assay type: functional; design: concentration or dose not given beside the values
[5] = test system: A549; experiment: Cytotoxicity against human A549 cells by resazurin reduction test; assay type: functional, cell-based; in short: as §2
[6] = test system: MCF7; experiment: Cytotoxicity against human MCF7 cells by resazurin reduction test; assay type: functional, cell-based; in short: as §2
[7] = Cytotoxicity against human M4Beu cells by resazurin reduction test; assay type: functional, cell-based; in short: as §2
[8] = test system: DLD-1; experiment: Cytotoxicity against human DLD1 cells by resazurin reduction test; assay type: functional, cell-based; in short: as §2
[9] = Cytotoxicity against human primary fibroblasts by resazurin reduction test; assay type: cell-based; settings: Fibroblast; in short: as §2
[10] = test system: L929; experiment: Effect on oxidative stress in mouse L929 cells assessed as ROS production at 12.5 uM after 4 hrs by 2',7'-dichlorofluorescein-diacetate assay; assay type: functional
In short: (§3)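 L929 cells seeded at 5 × 10³ per well and grown 48 h to about 90% confluence. Cells are loaded with 20 µM DCFH-DA in HBSS/15 mM Hepes pH 7.4 for 1 h at 37 °C, washed, then treated in the same buffer at 37 °C. Fluorescence is read after 4 h at 485/530 nm and expressed as percent of control. Above 150% counts as significant; 100 µM tert-butyl hydroperoxide serves as positive control.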

[11] = test system: L929; experiment: Effect on oxidative stress in mouse L929 cells assessed as ROS production at 25 uM after 4 hrs by 2',7'-dichlorofluorescein-diacetate assay; assay type: functional; in short: as §3
[12] = test system: L929; experiment: Effect on oxidative stress in mouse L929 cells assessed as cytolysis at 50 uM after 4 hrs by calcein-AM assay; assay type: functional
In short: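 L929 cells seeded at 5 × 10³ per well and grown 48 h to about 90% confluence. Cells are washed with HBSS/Hepes, then exposed 4 h at 37 °C in complete medium with 0.5% DMSO vehicle, in triplicate. Tween 80 is the lysis control. Detached cells are checked by microscopy, then 4 µM calcein-AM is added for 1 h and read at ex 485/em 530 nm. Percent intact cells = (sample − 100%-lysis background)/(vehicle − background) × 100.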

[13] = test system: L929; experiment: Effect on oxidative stress in mouse L929 cells assessed as ROS production at 6.25 uM after 4 hrs by 2',7'-dichlorofluorescein-diacetate assay; assay type: functional; in short: as §3
[14] = test system: L929; experiment: Effect on oxidative stress in mouse L929 cells assessed as glutathione depletion at 6.25 uM after 4 hrs; assay type: functional; in short: as §1

Row | SMILES | Activity [1] | IC50 [2] [µM] | IC50 [3] [µM] | inhibition (INH) [4] [%] | IC50 [5] [µM] | IC50 [6] [µM] | IC50 [7] [µM] | IC50 [8] [µM] | IC50 [9] [µM] | Activity [10] | Activity [11] | Activity [12] | Activity [13] | Activity [14]
1 | CC(=O)OC[C@H]1O[C@@H](NC(=O)CCNC(=O)CCCc2ccc(N(CCCl)CCCl)cc2)[C@H](F)[C@@H](OC(C)=O)[C@@H]1OC(C)=O | <=80% | 0.24 | 3.7 | 50 | 9.2 | 13 | 15 | 11 | 7 | – | – | – | – | –
2 | CC(=O)OC[C@H]1O[C@@H](Oc2ccc(NC(=O)CNC(=O)CCCc3ccc(N(CCCl)CCCl)cc3)cc2)[C@H](F)[C@@H](OC(C)=O)[C@@H]1OC(C)=O | – | 1.6 | 8 | 40 | 10 | 14 | 14 | 6 | 16 | – | – | – | – | –
3 | CC(=O)OC[C@H]1O[C@@H](NC(=O)NCCCc2ccc(N(CCCl)CCCl)cc2)[C@H](F)[C@@H](OC(C)=O)[C@@H]1OC(C)=O | – | 0.6 | 4 | 40 | 8 | 26.4 | 27 | 7 | 13 | >=150% | – | – | – | –
4 | CC(=O)OC[C@H]1O[C@@H](NC(=O)CNC(=O)CCCc2ccc(N(CCCl)CCCl)cc2)[C@H](F)[C@@H](OC(C)=O)[C@@H]1OC(C)=O | – | 1 | 10 | 70 | 5 | 8 | 6.8 | 4 | 4.1 | – | >=150% | – | – | –
5 | CC(=O)OC[C@H]1O[C@@H](NC(=O)CCCc2ccc(N(CCCl)CCCl)cc2)[C@H](F)[C@@H](OC(C)=O)[C@@H]1OC(C)=O | – | 1.3 | 4.4 | – | 5.4 | 27 | 27 | 7.1 | 11 | – | – | – | – | –
6 | CC(=O)OC[C@H]1O[C@@H](NC(=O)c2ccc(NC(=O)CCCc3ccc(N(CCCl)CCCl)cc3)cc2)[C@H](F)[C@@H](OC(C)=O)[C@@H]1OC(C)=O | <=80% | 0.3 | 1.4 | 50 | 2.7 | 5 | 7 | 3 | 4 | – | – | <=80% | – | –
7 | O=C(O)CCCc1ccc(N(CCCl)CCCl)cc1 [CHLORAMBUCIL] | – | 2.8 | – | 30 | 43 | > 100 | > 100 | 47 | 99 | – | – | – | >=150% | <=80%
8 | CC(=O)OC[C@H]1O[C@@H](NC(=O)CCCNC(=O)CCCc2ccc(N(CCCl)CCCl)cc2)[C@H](F)[C@@H](OC(C)=O)[C@@H]1OC(C)=O | – | 0.27 | 3 | 50 | 13 | 12 | 9 | 9 | 4.1 | – | – | – | >=150% | –
9 | CC(=O)OC[C@H]1O[C@@H](Oc2ccc(NC(=O)CCCc3ccc(N(CCCl)CCCl)cc3)cc2)[C@H](F)[C@@H](OC(C)=O)[C@@H]1OC(C)=O | – | 0.76 | 11 | – | 1.9 | 26 | > 50 | 10 | > 50 | – | – | – | – | <=80%
